Published values from different studies.
Protocols differ between the studies behind these lines.
Target: Cannabinoid receptor 1 (CNR1, Homo sapiens, UniProt P21554)

N#Cc1c(Oc2cccc(OS(=O)(=O)CCCC(F)(F)F)c2)cccc1C(F)(F)F — EC50 (calcium signal; agonist): 0.519 µM
CCCc1cc(O)c2c(c1)OC(C)(C)[C@@H]1CCC(C)=C[C@@H]21 — Ki (ligand displacement; radioligand; cell membranes): 0.022 µM
CCOC(=O)C(CC)(CCCSCCOCCOCCOCCOCCNC(=O)OC(C)(C)C)NC(=O)c1ccc(C2CC2)c(Cc2ccc(F)cc2)n1 (centres unmarked) — Ki (ligand displacement; radioligand; cell membranes): 0.731 µM
CC1(C)C(C(=O)c2cn(CCCCCF)c3ccccc23)C1(C)C — EC50 (GTPγS binding; agonist; radiometric; cell membranes): 0.159 µM
C=CCC(CC)(NC(=O)c1ccc(C2CC2)c(Cc2ccc(F)cc2)n1)C(=O)OCC (centres unmarked) — Ki (ligand displacement; radioligand; cell membranes): 0.0029 µM
CC/C(=C(\c1ccc(O)cc1)c1ccc(OCCN(C)C)cc1)c1ccccc1 — Kb (cAMP; antagonist): 1.6 µM
CCCCCc1cc2c(c(O)c1C(=O)O)C1C=C(C)CCC1C(C)(C)O2 (centres unmarked) — Ki (ligand displacement; radioligand; cell membranes): 1.29 µM
CCCCCn1nc(C(=O)N[C@H](C(N)=O)C(C)C)c2ccccc21 — EC50 (calcium signal; agonist): 0.00363 µM
CCCc1cc(O)c2c(c1)OC(C)(C)c1ccc(C)cc1-2 — Ki (ligand displacement; radioligand; cell membranes): 0.565 µM
Cc1c(C(=O)N2CCC(C(N)=O)(c3ccccc3)CC2)nn(-c2ccc(Cl)cc2Cl)c1-c1ccc(Cl)cc1 — Kb (calcium signal; antagonist): 0.0004 µM
CCOC(=O)[C@](CC)(CCC[S+]([O-])CCOCCOCCNC(=O)OC(C)(C)C)NC(=O)c1ccc(C2CC2)c(Cc2ccc(F)cc2)n1 (some centres unmarked) — Ki (ligand displacement; radioligand; cell membranes): 0.326 µM
CCCCC/C=C\C/C=C\C/C=C\C/C=C\CCCC(=O)NCCCl — Ki (ligand displacement; radioligand; cell membranes): 0.00074 µM
CCOC(=O)C(CC)(CCCSCCOCCOCCNc1ccc([N+](=O)[O-])c2nonc12)NC(=O)c1ccc(C2CC2)c(Cc2ccc(F)cc2)n1 (racemic) — Ki (ligand displacement; radioligand; cell membranes): 0.383 µM
CCCCCc1cc(O)c(C/C=C(\C)CCC=C(C)C)c(O)c1 — Ki (ligand displacement; radioligand; cell membranes): 3.09 µM
